Source: ChEMBL document CHEMBL1153403, “Design, synthesis, and evaluation of novel fluoroquinolone-aminoglycoside hybrid antibiotics” (J Med Chem, 2009)
Converted amounts (≈) assume the structure as drawn.

Assays:
Type in all cases: functional
Staphylococcus aureus = assay: Antibacterial activity against methicillin-resistant Staphylococcus aureus ATCC 43300 by double-microdilution method
Escherichia coli [1] = assay: Antibacterial activity against Escherichia coli R477-100 by double-microdilution method
Bacillus subtilis = assay: Antibacterial activity against aminoglycosides-susceptible Bacillus subtilis ATCC 6633 by double-microdilution method
Escherichia coli [2] = assay: Antibacterial activity against kanamycin-resistant Escherichia coli AG100B expressing aminoglycosides resistant APH(3')-1 enzyme by double-microdilution method
Escherichia coli [3] = assay: Antibacterial activity against kanamycin-resistant Escherichia coli AG100A expressing aminoglycosides resistant APH(3')-1 enzyme by double-microdilution method
Escherichia coli [4] = assay: Antibacterial activity against Escherichia coli ATCC 25922 by double-microdilution method
Escherichia coli [5] = assay: Antibacterial activity against Escherichia coli XL1-blue by double-microdilution method
Escherichia coli [6] = assay: Resistance index, MIC for aminoglycosides-resistant Escherichia coli XL1-blue harboring pET9d expressing APH(3')-1a enzyme to MIC for Escherichia coli XL1-blue
How it was run: (§1)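 Ratio of MIC on the plasmid-bearing resistant strain to MIC on its background strain (pETSACG1 vs BL21; pET9d or pSF815 vs XL1 blue). MICs by NCCLS double microdilution from starting concentrations of 384 and 1.5 µg/mL, in duplicate, two to four experiments.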

Escherichia coli [7] = assay: Antibacterial activity against aminoglycosides-resistant Escherichia coli XL1-blue harboring pET9d expressing APH(3')-1a enzyme by double-microdilution method
Escherichia coli [8] = assay: Resistance index, MIC for aminoglycosides-resistant Escherichia coli XL1-blue harboring pSF815 expressing AAC(6')-APH(2'') enzyme to MIC for Escherichia coli XL1-blue; how it was run: as §1
Escherichia coli [9] = assay: Antibacterial activity against Escherichia coli BL21 by double-microdilution method
Escherichia coli [10] = assay: Antibacterial activity against aminoglycosides-resistant Escherichia coli BL21 harboring pETSACG1 expressing APH(3')-3a enzyme by double-microdilution method
Escherichia coli [11] = assay: Antibacterial activity against aminoglycosides-resistant Escherichia coli XL1-blue harboring pSF815 expressing AAC(6')-APH(2'') enzyme by double-microdilution method
Escherichia coli [12] = assay: Resistance index, MIC for aminoglycosides-resistant Escherichia coli BL21 harboring pETSACG1 expressing APH(3')-3a enzyme to MIC for Escherichia coli BL21; how it was run: as §1

Row | Structure (SMILES) | MIC (Staphylococcus aureus) [µg/mL] | MIC (Escherichia coli [1]) [µg/mL] | MIC (Bacillus subtilis) [µg/mL] | MIC (Escherichia coli [2]) [µg/mL] | MIC (Escherichia coli [3]) [µg/mL] | MIC (Escherichia coli [4]) [µg/mL] | MIC (Escherichia coli [5]) [µg/mL] | Ratio (Escherichia coli [6]) | MIC (Escherichia coli [7]) [µg/mL] | Ratio (Escherichia coli [8]) | MIC (Escherichia coli [9]) [µg/mL] | MIC (Escherichia coli [10]) [µg/mL] | MIC (Escherichia coli [11]) [µg/mL] | Ratio (Escherichia coli [12])
1 | NC[C@@H]1O[C@H](O[C@H]2[C@@H](O)[C@H](O[C@@H]3[C@@H](O)[C@H](N)C[C@H](N)[C@H]3O[C@H]3O[C@H](CN)[C@@H](O)[C@H](O)[C@H]3N)O[C@@H]2C(=O)Nc2ccc(-c3cn(CCCN4CCN(c5cc6c(cc5F)c(=O)c(C(=O)O)cn6C5CC5)CC4)nn3)cc2)[C@H](N)[C@@H](O)[C@@H]1O | 48 (≈ 42 µM) | 6 (≈ 5.25 µM) | 6 (≈ 5.25 µM) | 12 (≈ 10.5 µM) | 1.5 (≈ 1.31 µM) | 3 (≈ 2.63 µM) | – | – | – | – | – | – | – | –
2 | NC[C@@H]1O[C@H](O[C@H]2[C@@H](O)[C@H](O[C@@H]3[C@@H](O)[C@H](N)C[C@H](N)[C@H]3O[C@H]3O[C@H](CN)[C@@H](O)[C@H](O)[C@H]3N)O[C@@H]2C(=O)NCc2cn(CCN3CCN(c4cc5c(cc4F)c(=O)c(C(=O)O)cn5C4CC4)CC3)nn2)[C@H](N)[C@@H](O)[C@@H]1O | 24 (≈ 22.5 µM) | 12 (≈ 11.3 µM) | 3 (≈ 2.81 µM) | 12 (≈ 11.3 µM) | 1.5 (≈ 1.41 µM) | 6 (≈ 5.63 µM) | – | – | – | – | – | – | – | –
3 | NC[C@@H]1O[C@H](O[C@H]2[C@@H](O)[C@H](O[C@@H]3[C@@H](O)[C@H](N)C[C@H](N)[C@H]3O[C@H]3O[C@H](CN)[C@@H](O)[C@H](O)[C@H]3N)O[C@@H]2C(=O)NCc2cn(CCCCCN3CCN(c4cc5c(cc4F)c(=O)c(C(=O)O)cn5C4CC4)CC3)nn2)[C@H](N)[C@@H](O)[C@@H]1O | 48 (≈ 43.3 µM) | 24 (≈ 21.7 µM) | 12 (≈ 10.8 µM) | 24 (≈ 21.7 µM) | 1.5 (≈ 1.35 µM) | 6 (≈ 5.41 µM) | – | – | – | – | – | – | – | –
4 | NC[C@@H]1O[C@H](O[C@H]2[C@@H](O)[C@H](O[C@@H]3[C@@H](O)[C@H](N)C[C@H](N)[C@H]3O[C@H]3O[C@H](CN)[C@@H](O)[C@H](O)[C@H]3N)O[C@@H]2C(=O)Nc2ccc(-c3cn(CCCCN4CCN(c5cc6c(cc5F)c(=O)c(C(=O)O)cn6C5CC5)CC4)nn3)cc2)[C@H](N)[C@@H](O)[C@@H]1O | 24 (≈ 20.8 µM) | 12 (≈ 10.4 µM) | 6 (≈ 5.19 µM) | 24 (≈ 20.8 µM) | 1.5 (≈ 1.3 µM) | 6 (≈ 5.19 µM) | – | – | – | – | – | – | – | –
5 | NC[C@@H]1O[C@H](O[C@H]2[C@@H](O)[C@H](O[C@@H]3[C@@H](O)[C@H](N)C[C@H](N)[C@H]3O[C@H]3O[C@H](CN)[C@@H](O)[C@H](O)[C@H]3N)O[C@@H]2C(=O)NCc2cn(CCCN3CCN(c4cc5c(cc4F)c(=O)c(C(=O)O)cn5C4CC4)CC3)nn2)[C@H](N)[C@@H](O)[C@@H]1O | 48 (≈ 44.4 µM) | 12 (≈ 11.1 µM) | 6 (≈ 5.55 µM) | 12 (≈ 11.1 µM) | 1.5 (≈ 1.39 µM) | 6 (≈ 5.55 µM) | – | – | – | – | – | – | – | –
6 | NC[C@@H]1O[C@H](O[C@H]2[C@@H](O)[C@H](O[C@@H]3[C@@H](O)[C@H](N)C[C@H](N)[C@H]3O[C@H]3O[C@H](CN)[C@@H](O)[C@H](O)[C@H]3N)O[C@@H]2C(=O)Nc2ccc(-c3cn(CCCCCN4CCN(c5cc6c(cc5F)c(=O)c(C(=O)O)cn6C5CC5)CC4)nn3)cc2)[C@H](N)[C@@H](O)[C@@H]1O | 48 (≈ 41 µM) | 12 (≈ 10.3 µM) | 12 (≈ 10.3 µM) | 24 (≈ 20.5 µM) | 1.5 (≈ 1.28 µM) | 6 (≈ 5.13 µM) | – | – | – | – | – | – | – | –
7 | NC[C@@H]1O[C@H](O[C@H]2[C@@H](O)[C@H](O[C@@H]3[C@@H](O)[C@H](N)C[C@H](N)[C@H]3O[C@H]3O[C@H](CN)[C@@H](O)[C@H](O)[C@H]3N)O[C@@H]2C(=O)Nc2ccc(-c3cn(CCCCCCN4CCN(c5cc6c(cc5F)c(=O)c(C(=O)O)cn6C5CC5)CC4)nn3)cc2)[C@H](N)[C@@H](O)[C@@H]1O | 48 (≈ 40.5 µM) | 6 (≈ 5.07 µM) | 12 (≈ 10.1 µM) | 12 (≈ 10.1 µM) | 1.5 (≈ 1.27 µM) | 6 (≈ 5.07 µM) | – | – | – | – | – | – | – | –
8 | NC[C@@H]1O[C@H](O[C@H]2[C@@H](O)[C@H](O[C@@H]3[C@@H](O)[C@H](N)C[C@H](N)[C@H]3O[C@H]3O[C@H](CN)[C@@H](O)[C@H](O)[C@H]3N)O[C@@H]2C(=O)Nc2ccc(-c3cn(Cc4cccc(CN5CCN(c6cc7c(cc6F)c(=O)c(C(=O)O)cn7C6CC6)CC5)c4)nn3)cc2)[C@H](N)[C@@H](O)[C@@H]1O | 12 (≈ 9.96 µM) | 6 (≈ 4.98 µM) | 6 (≈ 4.98 µM) | 12 (≈ 9.96 µM) | 1.5 (≈ 1.25 µM) | 12 (≈ 9.96 µM) | – | – | – | – | – | – | – | –
9 | NC[C@@H]1O[C@H](O[C@H]2[C@@H](O)[C@H](O[C@@H]3[C@@H](O)[C@H](N)C[C@H](N)[C@H]3O[C@H]3O[C@H](CN)[C@@H](O)[C@H](O)[C@H]3N)O[C@@H]2C(=O)NCc2cn(Cc3cccc(CN4CCN(c5cc6c(cc5F)c(=O)c(C(=O)O)cn6C5CC5)CC4)c3)nn2)[C@H](N)[C@@H](O)[C@@H]1O | 6 (≈ 5.25 µM) | 6 (≈ 5.25 µM) | 3 (≈ 2.63 µM) | 12 (≈ 10.5 µM) | 0.75 (≈ 0.657 µM) | 6 (≈ 5.25 µM) | 6 (≈ 5.25 µM) | 1 | 6 (≈ 5.25 µM) | 4 | 0.4 (≈ 0.35 µM) | 0.4 (≈ 0.35 µM) | 24 (≈ 21 µM) | 1
10 | NC[C@@H]1O[C@H](O[C@H]2[C@@H](O)[C@H](O[C@@H]3[C@@H](O)[C@H](N)C[C@H](N)[C@H]3O[C@H]3O[C@H](CN)[C@@H](O)[C@H](O)[C@H]3N)O[C@@H]2C(=O)NCc2cn(Cc3ccc(CN4CCN(c5cc6c(cc5F)c(=O)c(C(=O)O)cn6C5CC5)CC4)cc3)nn2)[C@H](N)[C@@H](O)[C@@H]1O | 3 (≈ 2.63 µM) | 6 (≈ 5.25 µM) | 3 (≈ 2.63 µM) | 12 (≈ 10.5 µM) | 1.5 (≈ 1.31 µM) | 6 (≈ 5.25 µM) | 6 (≈ 5.25 µM) | 1 | 6 (≈ 5.25 µM) | 1 | 0.4 (≈ 0.35 µM) | 0.4 (≈ 0.35 µM) | 6 (≈ 5.25 µM) | 1
11 | NC[C@@H]1O[C@H](O[C@H]2[C@@H](O)[C@H](O[C@@H]3[C@@H](O)[C@H](N)C[C@H](N)[C@H]3O[C@H]3O[C@H](CN)[C@@H](O)[C@H](O)[C@H]3N)O[C@@H]2C(=O)NCc2cn(CCOCCN3CCN(c4cc5c(cc4F)c(=O)c(C(=O)O)cn5C4CC4)CC3)nn2)[C@H](N)[C@@H](O)[C@@H]1O | 24 (≈ 21.6 µM) | 12 (≈ 10.8 µM) | 12 (≈ 10.8 µM) | 12 (≈ 10.8 µM) | 1.5 (≈ 1.35 µM) | 6 (≈ 5.4 µM) | – | – | – | – | – | – | – | –
12 | NC[C@@H]1O[C@H](O[C@H]2[C@@H](O)[C@H](O[C@@H]3[C@@H](O)[C@H](N)C[C@H](N)[C@H]3O[C@H]3O[C@H](CN)[C@@H](O)[C@H](O)[C@H]3N)O[C@@H]2C(=O)Nc2ccc(-c3cn(CCOCCN4CCN(c5cc6c(cc5F)c(=O)c(C(=O)O)cn6C5CC5)CC4)nn3)cc2)[C@H](N)[C@@H](O)[C@@H]1O | 24 (≈ 20.5 µM) | 24 (≈ 20.5 µM) | 12 (≈ 10.2 µM) | 12 (≈ 10.2 µM) | 1.5 (≈ 1.28 µM) | 12 (≈ 10.2 µM) | – | – | – | – | – | – | – | –
13 | NC[C@@H]1O[C@H](O[C@H]2[C@@H](O)[C@H](O[C@@H]3[C@@H](O)[C@H](N)C[C@H](N)[C@H]3O[C@H]3O[C@H](CN)[C@@H](O)[C@H](O)[C@H]3N)O[C@@H]2C(=O)Nc2ccc(-c3cn(CCN4CCN(c5cc6c(cc5F)c(=O)c(C(=O)O)cn6C5CC5)CC4)nn3)cc2)[C@H](N)[C@@H](O)[C@@H]1O | 48 (≈ 42.5 µM) | 12 (≈ 10.6 µM) | 6 (≈ 5.32 µM) | 24 (≈ 21.3 µM) | 0.75 (≈ 0.665 µM) | 6 (≈ 5.32 µM) | – | – | – | – | – | – | – | –
